# Data published in ChEMBL document CHEMBL1123722, “Comparative antitumor studies on platinum(II) and platinum(IV) complexes containing 1,2-diaminocyclohexane” (J Med Chem, 1987).
# Columns and labels:
# L1210 = assay: Antitumor activity against 10E6 L1210 ascites cells implanted ip in CDF1 mice was determined after a dose of 6-10 mg/kg; assay type: functional, organism-based; settings: Mus musculus
# Outline: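 CDF1 mice implanted with 1 × 10⁶ L1210 ascites cells ip. Complexes were suspended in 0.9% NaCl with a drop of Tween 80 and given ip on day 1 after tumor inoculation. Groups were five treated mice and 10 leukemic controls. Mice were observed daily. Activity is % T/C: median survival time of treated ÷ untreated controls × 100.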
# B16 = assay: Antitumor activity against B16 tumor ascite cells implanted ip in BDF1 mice was determined at a dose of 1.6-2 mg/kg; assay type: functional, organism-based; settings: Mus musculus
sequence,measurement,setting,value
CISPLATIN,T/C,L1210,150%
same,T/C,B16,167%
